Results taken from ChEMBL document CHEMBL4177574, “A novel class of Plasmodial ClpP protease inhibitors as potential antimalarial agents” (Bioorg Med Chem, 2017).
Active and inactive are the calls of the source. The calls are words filed in the database; no cut-off is given here. Where a SMILES comes first, the peptide text is derived from it. The star is where a group is joined. Cbz = O=C(OCc1ccccc1)*; OBn = c1ccc(CO*)cc1

How the values were obtained:
[1] = Inhibition of recombinant Plasmodium falciparum ClpP expressed in Escherichia coli BL21(DE3) using Suc-LLVY-AMC substrate incubated for 3 to 6 hrs by fluorimetric assay
Method in brief: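 The protease domain of PfClpP (aa 168–370) was His-tagged in pET28a, expressed in E. coli BL21(DE3) with 1 mM IPTG at 37 °C for 3–4 h, Ni-NTA purified and BCA quantified. Assay used 13 µM enzyme in 0.1 M sodium acetate pH 7.0 with 1.0 mM DTT and 50 µM Suc-LLVY-AMC final. AMC fluorescence (ex 355/em 460) was followed continuously for 3–6 h at RT; IC50 by curve fitting.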

Plasmodium falciparum [2] = assay: Antimalarial activity against Plasmodium falciparum 3D7 assessed as inhibition of parasite growth incubated for 96 hrs in presence of 4% haematocrit by SYBR green dye based assay; format: functional, organism-based
Method in brief: (§1)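 P. falciparum 3D7 in RPMI with 0.5% albumax at 4% haematocrit, sorbitol-synchronized, starting parasitaemia ~1%. Compound added at final 0–100 µM, with DMSO in control wells. Growth ran 96 h and was read by SYBR green DNA-dye fluorescence. Triplicate wells, experiment repeated twice; IC50 derived from these.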

[3] = Ratio of IC50 for inhibition of recombinant Plasmodium falciparum ClpP expressed in Escherichia coli BL21(DE3) to IC50 for antimalarial activity against Plasmodium falciparum 3D7
Plasmodium falciparum [4] = assay: Inhibition of apicoplast growth in ACP-GFP expressing Plasmodium falciparum D10 at 10 uM measured during second cycle by DAPI dye based confocal laser-scanning microscopy; format: functional, organism-based
Method in brief: (§2)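 D10 ACP-GFP parasites were grown like 3D7 with 100 nM pyrimethamine, and ring stages (8–10 hpi) were treated with compound. Parasites were sampled at 36/40 hpi and 72 hpi, DAPI-stained at 2 µg/mL final for 30 min at 37 °C, and imaged by confocal microscopy for apicoplast GFP morphology.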

Plasmodium falciparum [5] = assay: Effect on apicoplast development in ACP-GFP expressing Plasmodium falciparum D10 at 10 uM measured during first cycle by DAPI dye based confocal laser-scanning microscopy; format: functional, organism-based; method in brief: as §2
Plasmodium falciparum [6] = assay: Inhibition of apicoplast development in ACP-GFP expressing Plasmodium falciparum D10 assessed as induction of round stump-like structures at 10 uM measured at 90 to 96 hrs post dose by DAPI dye based confocal laser-scanning microscopy; format: functional, organism-based
Plasmodium falciparum [7] = assay: Antimalarial activity against Plasmodium falciparum 3D7 assessed as reduction in mature schizonts formation after 60 hrs post infection; format: functional, organism-based
Plasmodium falciparum [8] = assay: Inhibition of apicoplast development in ACP-GFP expressing Plasmodium falciparum D10 at 10 uM measured during second cycle by DAPI dye based confocal laser-scanning microscopy; format: functional, organism-based; method in brief: as §2
Plasmodium falciparum [9] = assay: Effect on nuclear division in ACP-GFP expressing Plasmodium falciparum D10 apicoplast at 10 uM measured at 96 hrs post dose by DAPI dye based confocal laser-scanning microscopy; format: functional, organism-based
HeLa = assay: Cytotoxic activity against human HeLa cells assessed as reduction in cell viability incubated for 48 hrs by MTT assay
Plasmodium falciparum [10] = assay: Inhibition of apicoplast development in ACP-GFP expressing Plasmodium falciparum D10 assessed as induction of round stump-like structures at 10 uM measured at 72 hrs post dose by DAPI dye based confocal laser-scanning microscopy; format: functional, organism-based; method in brief: as §2
Plasmodium falciparum [11] = assay: Antimalarial activity against Plasmodium falciparum 3D7 assessed as inhibition of parasite growth at 100 uM incubated for 96 hrs in presence of 4% haematocrit by SYBR green dye based assay; format: functional, organism-based; method in brief: as §1
[12] = Plasmodium falciparum, 3D7, 96 h, read-out: IC50

O=C(NCCCc1ccccc1)c1cnc(SCC(=O)N2CCOCC2)n(Cc2ccccc2)c1=O
IC50 [1]: 46 µM
Ki ([1]; read-out: Ki): 18.8 µM
IC50 (Plasmodium falciparum [2]; [12]): 11.7 µM

O=C(CSc1nc(SCC(=O)NCc2ccco2)nc(SCC(=O)NCc2ccco2)n1)NCc1ccco1
IC50 [1]: 92 µM
Ki ([1]; read-out: Ki): 38 µM
IC50 (Plasmodium falciparum [2]): Not Active

COc1cccc(NC(=O)CSc2nc3sc4c(c3c(=O)n2CCc2ccccc2)CC(C(C)C)OC4)c1 (stereo unspecified)
IC50 [1]: > 100 µM
Ki [1]: Not Active
IC50 (Plasmodium falciparum [2]): Not Active

CCCCOc1ccc(-c2nn(-c3ccccc3)cc2/C=C(\C#N)C(=O)NCc2ccco2)c(C)c1
IC50 [1]: > 100 µM
Ki [1]: Not Active
IC50 (Plasmodium falciparum [2]): Not Active

CCOC(=O)c1cnc(SCC(=O)NNC(=O)Cc2ccccc2)[nH]c1=O
IC50 [1]: 42 µM
Ki ([1]; read-out: Ki): 17 µM
IC50 (Plasmodium falciparum [2]; [12]): 82.5 µM

CCN(CC)c1ccc(C(=O)CSc2nc(C)cc(SCC(=O)NNC(=O)Cc3ccccc3)n2)cc1
IC50 [1]: 28.3 µM
Ki ([1]; read-out: Ki): 11.6 µM
IC50 (Plasmodium falciparum [2]; [12]): 12.1 µM

CC(CCc1ccccc1)NC(=O)CSc1nc2sc3c(c2c(=O)n1CCc1ccccc1)CC(C(C)C)OC3 (stereo unspecified)
IC50 [1]: 23 µM
Ki ([1]; read-out: Ki): 9 µM
IC50 (Plasmodium falciparum [2]; [12]): 25 µM

Cc1cc(SCC(=O)NNC(=O)Cc2ccccc2)nc(SCCN2CCOCC2)n1
IC50 [1]: 30.3 µM
Ki ([1]; read-out: Ki): 12.3 µM
IC50 (Plasmodium falciparum [2]; [12]): 14.4 µM

CCOC(=O)c1cnc(SCCN2CCOCC2)n(CC(=O)c2ccccc2)c1=O
IC50 [1]: 40 µM
Ki ([1]; read-out: Ki): 16 µM
IC50 (Plasmodium falciparum [2]; [12]): 19 µM

CCCOc1ccc(-c2nn(-c3ccccc3)cc2/C=C2\SC(=S)N(CCc3ccccc3)C2=O)cc1F
IC50 [1]: > 100 µM
Ki [1]: Not Active
IC50 (Plasmodium falciparum [2]): Not Active

O=C(CNC(=O)OCc1ccccc1)N[C@@H](CCC(=O)OCc1ccccc1)C(=O)OCc1ccccc1 (Cbz-Gly-Glu(OBn)-OBn)
IC50 [1]: > 100 µM
Ki [1]: Not Active
IC50 (Plasmodium falciparum [2]): Not Active

CCN(CC)c1ccc(C(=O)CSc2ncc(C(=O)NCCCc3ccccc3)c(=O)n2Cc2ccccc2)cc1
IC50 [1]: > 100 µM
Ki [1]: Not Active
IC50 (Plasmodium falciparum [2]; [12]): 9.2 µM

O=C(COc1ccccc1)Nc1cc(NC(=O)COc2ccccc2)cc(C(=O)Nc2nccs2)c1
IC50 [1]: 88 µM
Ki ([1]; read-out: Ki): 36 µM
IC50 (Plasmodium falciparum [2]): Not Active

CCc1nnc(NC(=O)CSc2nnc(-c3cc4ccccc4cc3O)n2CCOC)s1
IC50 [1]: 30 µM
Ki ([1]; read-out: Ki): 12.1 µM
IC50 (Plasmodium falciparum [2]; [12]): 27 µM

O=C(CSc1ncc(C(=O)NCCCc2ccccc2)c(=O)n1Cc1ccccc1)c1ccccc1
IC50 [1]: 24 µM
Ki ([1]; read-out: Ki): 10 µM
IC50 (Plasmodium falciparum [2]; [12]): 20 µM

CCCc1cc(=O)oc2cc(OCC(=O)N[C@@H](CSCc3ccccc3)C(=O)O)ccc12
IC50 [1]: > 100 µM
Ki [1]: Not Active
IC50 (Plasmodium falciparum [2]): Not Active

CC(C)C1Cc2c(sc3nc(SCC(=O)NCc4ccccc4)n(CCc4ccccc4)c(=O)c23)CO1 (stereo unspecified)
IC50 [1]: > 100 µM
Ki [1]: Not Active
IC50 (Plasmodium falciparum [2]): Not Active

Cc1cc(SCC(=O)NNC(=O)Cc2ccccc2)nc(SCC(=O)c2ccc(C#N)cc2)n1
IC50 [1]: 37.4 µM
Ki ([1]; read-out: Ki): 15.3 µM
IC50 (Plasmodium falciparum [2]; [12]): 12.4 µM

COc1ccc(C(=O)CSc2ncc(C(=O)NCCCc3ccccc3)c(=O)n2Cc2ccccc2)cc1
IC50 [1]: 45 µM
Ki ([1]; read-out: Ki): 18 µM
Ratio IC50 [3]: 20
IC50 (Plasmodium falciparum [2]; [12]): 2.4 µM

CCOC(=O)CSc1ncc(C(=O)NCCCc2ccccc2)c(=O)n1Cc1ccccc1
IC50 [1]: 58.3 µM
Ki ([1]; read-out: Ki): 23.8 µM
IC50 (Plasmodium falciparum [2]; [12]): 15.9 µM

CCc1ccc(CSc2ncc(Cl)c(C(=O)NCCC(=O)Nc3ccc(Cl)cc3)n2)cc1
IC50 [1]: > 100 µM
Ki [1]: Not Active
IC50 (Plasmodium falciparum [2]): Not Active

O=C(NCCCc1ccccc1)c1cnc(SCCN2CCOCC2)n(Cc2ccccc2)c1=O
growth inhibition (GI) (Plasmodium falciparum [4]): Active
IC50 [1]: 10.5 µM
Ki ([1]; read-out: Ki): 2.3 µM
Activity (Plasmodium falciparum [5]): inactive
IC50 (Plasmodium falciparum [2]; [12]): 9 µM
Activity (Plasmodium falciparum [6]): Active
Activity (Plasmodium falciparum [7]): Active
inhibition (Plasmodium falciparum [8]): Active
Activity (Plasmodium falciparum [9]): inactive
IC50 (HeLa): > 5000 µM
Activity (Plasmodium falciparum [10]): Active

Cc1cc(SCC(=O)NNC(=O)Cc2ccccc2)nc(SCC(=O)N2CCOCC2)n1
IC50 [1]: 28.8 µM
Ki ([1]; read-out: Ki): 11.8 µM
IC50 (Plasmodium falciparum [2]; [12]): 17.3 µM

COc1ccc(C(=O)CSc2nc(C)cc(SCC(=O)NNC(=O)Cc3ccccc3)n2)cc1
IC50 [1]: 34.7 µM
Ki ([1]; read-out: Ki): 14.2 µM
IC50 (Plasmodium falciparum [2]; [12]): 11.8 µM

O=C(CSc1ncc(C(=O)NCCCc2ccccc2)c(=O)n1Cc1ccccc1)NNC(=O)Cc1ccccc1
inhibition (Plasmodium falciparum [11]): inactive
IC50 [1]: 72.6 µM
Ki ([1]; read-out: Ki): 29.5 µM
IC50 (Plasmodium falciparum [2]): Not Active

Cc1cc(SCC(=O)NNC(=O)Cc2ccccc2)nc(SCC(=O)c2ccccc2)n1
IC50 [1]: 26 µM
Ki ([1]; read-out: Ki): 11 µM
IC50 (Plasmodium falciparum [2]; [12]): 75 µM

O=C(CSc1ncc(C(=O)NCCCc2ccccc2)c(=O)n1Cc1ccccc1)c1ccc(O)cc1
IC50 [1]: 53 µM
Ki ([1]; read-out: Ki): 21.6 µM
IC50 (Plasmodium falciparum [2]; [12]): 9.2 µM

CCOC(=O)c1cnc(SCCN2CCOCC2)[nH]c1=O
IC50 [1]: > 100 µM
Ki [1]: Not Active
IC50 (Plasmodium falciparum [2]): Not Active

N#Cc1ccc(C(=O)CSc2ncc(C(=O)NCCCc3ccccc3)c(=O)n2Cc2ccccc2)cc1
IC50 [1]: > 100 µM
Ki [1]: Not Active
IC50 (Plasmodium falciparum [2]; [12]): 13.7 µM

O=C(O)c1cnc2n(c1=O)CC(c1ccccc1)=C(CN1CCOCC1)S2
IC50 [1]: > 100 µM
Ki [1]: Not Active
IC50 (Plasmodium falciparum [2]; [12]): 11 µM

O=C(NCCCc1ccccc1)c1cnc(SCCN2CCOCC2)[nH]c1=O
IC50 [1]: 44 µM
Ki ([1]; read-out: Ki): 18 µM
IC50 (Plasmodium falciparum [2]; [12]): 22 µM

COc1ccc(CNC(=O)C(=O)N/N=C/c2ccc(CNS(=O)(=O)c3ccc(Br)cc3)o2)cc1
IC50 [1]: > 100 µM
Ki [1]: Not Active
IC50 (Plasmodium falciparum [2]): Not Active
